Tests used:
[1] = test system: Human immunodeficiency virus; experiment: Inhibitory activity against wild type strain,HIV104pre.; format: functional, organism-based; settings: Human immunodeficiency virus 1
In short: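 Activity against the wild-type strain HIV104pre was read as inhibition of HIV p24 antigen expression in peripheral blood mononuclear cells (PBMC).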

[2] = test system: MT2; experiment: Cytotoxicity based on reduction of the viability of mock-infected MT-2 cells.; format: functional; settings: Homo sapiens
In short: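 CC50 taken as the concentration reducing the viability of mock-infected (uninfected) MT-2 cells. Values with SD are means of at least three independent experiments; values without SD come from a single experiment.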

[3] = test system: MT2; experiment: Anti-HIV activity based on inhibition of HIV-1 induced cytopathogenicity in MT-2 cells.; format: functional, cell-based; settings: Homo sapiens
In short: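 IC50 from inhibition of HIV-induced cytopathic effect in MT-2 cells. Values with SD are means of at least three independent experiments; values without SD come from a single experiment.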

[4] = test system: Human immunodeficiency virus 1; experiment: Anti-HIV activity against multidrug resistant HIV TM strain by inhibition of HIV p24 antigen expression in peripheral blood mononuclear cells(PBMC); format: functional, organism-based
In short: (§1)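 Read-out was HIV p24 antigen expression in peripheral blood mononuclear cells infected with multidrug-resistant HIV-1. Values with standard deviation are means of at least three experiments, and values without one come from a single experiment. Wild-type strain HIV104pre was the reference. Protease amino acid substitutions of each strain were characterised.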

[5] = test system: Human immunodeficiency virus 1; experiment: Anti-HIV activity against multidrug resistant HIV JSL strain by inhibition of HIV p24 antigen expression in peripheral blood mononuclear cells(PBMC); format: functional, organism-based; in short: as §1
[6] = test system: Human immunodeficiency virus 1; experiment: Anti-HIV activity against multidrug resistant HIV MM strain by inhibition of HIV p24 antigen expression in peripheral blood mononuclear cells(PBMC); format: functional, organism-based; in short: as §1
[7] = target: Human immunodeficiency virus type 1 protease (Human immunodeficiency virus 1, UniProt Q72874); experiment: Inhibitory activity against HIV-1 protease
In short: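 Ki against HIV-1 protease. Enzyme reaction rate was obtained by SELDI-MS quantitation of the remaining parent peptide substrate.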

[8] = Selectivity index was determined as ratio of reduction of the viability of mock-infected MT-2 cells/inhibition of HIV-1 induced cytopathogenicity in MT-2 cells.; format: functional, MT2

Structure (SMILES)	IC50 [1]	CC50 [2]	IC50 [3]	IC50 [4]	IC50 [5]	IC50 [6]	Ki [7]	SI [8]
CC(C)(C)NC(=O)[C@@H]1C[C@@H]2CCCC[C@@H]2CN1C[C@@H](O)[C@H](Cc1ccccc1)NC(=O)[C@@H](C[S+]([O-])c1ccc2ccccc2c1)NS(C)(=O)=O (some centres not stated)	15 nM	3900 nM	9.5 nM	34 nM	220 nM	32 nM	0.12 nM	410
CC(C)CN(C[C@@H](O)[C@H](Cc1ccccc1)NC(=O)[C@@H](C[S+]([O-])c1ccc2ccccc2c1)NS(C)(=O)=O)S(=O)(=O)c1ccc(N)cc1 (some centres not stated)	31 nM	33000 nM	66 nM	43 nM	25 nM	36 nM	0.1 nM	500
CC(C)CN(C[C@@H](O)[C@@H](/C=C/[C@@H](C[S+]([O-])c1ccc2ccccc2c1)NS(C)(=O)=O)Cc1ccccc1)S(=O)(=O)c1ccc(N)cc1 (some centres not stated)	180 nM	8000 nM	160 nM	> 1000 nM	340 nM	520 nM	0.38 nM	58
CC(C)(C)NC(=O)[C@@H]1C[C@@H]2CCCC[C@@H]2CN1CC(O)[C@@H](/C=C/[C@@H](C[S+]([O-])c1ccc2ccccc2c1)NS(C)(=O)=O)Cc1ccccc1 (some centres not stated)	–	–	> 1000 nM	–	–	–	–	–
CC(C)CN(C[C@H](O)[C@@H](/C=C/[C@@H](C[S+]([O-])c1ccc2ccccc2c1)NS(C)(=O)=O)Cc1ccccc1)S(=O)(=O)c1ccc(N)cc1 (some centres not stated)	–	–	> 1000 nM	–	–	–	–	–
CC(C)(C)NC(=O)[C@@H]1C[C@@H]2CCCC[C@@H]2CN1CC(O)[C@@H](/C=C/[C@@H](CS(=O)(=O)c1ccc2ccccc2c1)NS(C)(=O)=O)Cc1ccccc1 (some centres not stated)	–	–	> 1000 nM	–	–	–	–	–
CC(C)(C)NC(=O)[C@@H]1C[C@@H]2CCCC[C@@H]2CN1C[C@@H](O)[C@H](Cc1ccccc1)NC(=O)[C@H](CC(N)=O)NC(=O)c1ccc2ccccc2n1	19 nM	11000 nM	17 nM	–	–	–	–	–
CC(C)CN(C[C@@H](O)[C@H](Cc1ccccc1)NC(=O)O[C@H]1CCOC1)S(=O)(=O)c1ccc(N)cc1	20 nM	> 100000 nM	36 nM	480 nM	800 nM	530 nM	–	–
Cc1cn([C@H]2C[C@H](N=[N+]=[N-])[C@@H](CO)O2)c(=O)[nH]c1=O [ZIDOVUDINE]	2.5 nM	> 100000 nM	27 nM	43 nM	64 nM	37 nM	–	–

Reference: ChEMBL document CHEMBL1144922 (J Med Chem, 2003)
